Bioassay records deposited in PubChem BioAssay by Broad Institute.
S100A4 MyoIIA = inhibitors of S100A4-myosin IIA peptide binding, primary screen, biochemical, fluorescence polarization, TAMRA-MyoIIA peptide. 360,000 compounds, 0.14% hits. inhibition, % at 10.7 µM;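 active = mean inhibition of at least 70% across replicates, with every replicate also reaching that level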
Target sequence (P26447 whole entry, looked up): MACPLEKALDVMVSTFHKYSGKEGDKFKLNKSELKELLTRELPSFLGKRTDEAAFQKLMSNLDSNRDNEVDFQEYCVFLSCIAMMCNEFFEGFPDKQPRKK
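Assay system: human S100A4 monomer with TAMRA-labelled myosin IIA peptide / Buffer or medium: Calcium-containing HEPES buffer, pH 7.2 / Reagent: TAMRA-labelled myosin IIA heavy-chain peptide probe, 5 nM / Compound: one dose per compound / Timing: polarization read 5 min after assay mix addition, stable 5–60 min / Benchmarks: neutral control DMSO, positive control TFP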
F508del corr = F508del CFTR correction, initial screen, CFBE line, single point. activity (quench increase), % at 7.58 µM. CFBE cells, YFP halide quenching; stimulated with forskolin plus potentiator P3; % fluorescence drop versus neutral controls. 350,000 compounds, 0.36% hits. AID 720511, 2013;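 active = mean added fluorescence quench of at least 8% versus neutral control, with both replicates also reaching 8%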;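 note: cells transiently co-express mutant CFTR-F508del with the halide-sensitive YFP; corrector assay measuring rescue of mutant channel to the surface after 24 h compound exposure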
rRNA inh HTS = reduced GFP signal of wild-type E. coli, primary screen, bacterial rRNA inhibitor project, GFP/RFP fluorescence, OD600, single point | 350,000 compounds, 1.6% hits | GFP signal change (wild-type ribosome), % (concentration not given with the values) | AID 720706, 2013 | E. coli WT GFP vs humanized-ribosome RFP mutants, 24 h; active compounds read low; DMSO median 0, no signal -100;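 active = significant combined selectivity score with lowered wild-type GFP, culture density cut under 30%, mutant RFP and density less affected; inactive = any of these conditions unmet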
SIRT5 inh = SIRT5 desuccinylase inhibitors, primary screen, biochemical, fluorescence imaging, single point, set 5 | inhibition, % at 15 µM | Purified SirT5, succinyl-peptide AMC, trypsin-coupled fluorescence | NAD-dependent protein deacylase sirtuin-5, mitochondrial (Homo sapiens), Q9NXA8 | 330,000 compounds, 1.1% hits; in the data active = inhibition above about 15%
Target sequence (Q9NXA8 whole entry, looked up): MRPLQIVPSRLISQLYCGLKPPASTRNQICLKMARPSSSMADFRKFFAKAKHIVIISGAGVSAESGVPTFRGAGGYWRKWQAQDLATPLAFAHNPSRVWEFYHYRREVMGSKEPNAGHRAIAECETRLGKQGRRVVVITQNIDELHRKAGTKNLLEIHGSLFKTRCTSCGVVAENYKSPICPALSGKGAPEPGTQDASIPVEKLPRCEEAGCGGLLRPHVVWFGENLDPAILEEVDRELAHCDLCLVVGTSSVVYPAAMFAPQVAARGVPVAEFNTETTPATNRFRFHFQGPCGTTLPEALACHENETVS
ERAP1 HTS inh = human ERAP1 aminopeptidase inhibitors, primary screen, biochemical, single point, plate reader. recombinant ERAP1, Leu-AMC fluorescence, 60 min. AID 652197, 2013. 340,000 compounds, 0.15% hits. inhibition, % at 10.7 µM. Endoplasmic reticulum aminopeptidase 1 (Homo sapiens), Q9NZ08;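 active = mean replicate inhibition of at least 30%, or all replicates individually reaching that 30% level; inactive = mean below 30% and not every replicate reaching it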
A number is an active result; 0 = inactive; - = not tested or not shown; ! = a repeat was not active. Compounds with a hit are over-represented: about 3.1% of the library has one in this group of screens.

SMILES | S100A4 MyoIIA | F508del corr | rRNA inh HTS | SIRT5 inh | ERAP1 HTS inh
CNC(=O)/C(C#N)=C\c1ccc(CNS(=O)(=O)c2ccc(Cl)cc2)o1 | 0 | 0 | 0 | 0 | 33
COc1ccc(NC(=O)N(C)C[C@@H]2OCCCC[C@@H](C)Oc3ccc(NS(=O)(=O)c4ccc(C)cc4)cc3C(=O)N([C@@H](C)CO)C[C@H]2C)cc1 | 0 | 0 | 0 | 0 | 0
COc1ccc(C#Cc2ccc3c(c2)[C@@H]2[C@@H](CCN2C(=O)C2CCC2)[C@@H](CO)N3)cc1 | 0 | 0 | 0 | 0 | 0
O=S(=O)(c1ccccc1)N1CCN=C1SCc1ccc(Cl)cc1 | 0 | 0 | 0 | 0 | 0
O=S(=O)(c1ccc(F)cc1)N1CCCCN2[C@H](CO)[C@H](c3ccc(C#CC4CCCC4)cc3)[C@@H]2C1 | 0 | 0 | - | 23.2 | 0
CC1=C(C(=O)OCc2ccccc2)C(c2ccc(C#N)cc2)NC(=O)N1CCCC(=O)O (stereo unspecified) | 0 | 0 | -17 | 0 | 0
CN(C)CCCNc1nc(-c2ccccc2)nc2ccccc12 | 0 | 0 | 0 | 0 | 0
O=S(=O)(c1ccc(F)cc1)N1CCCCN2[C@@H](CO)[C@@H](c3ccc(C#CC4CC4)cc3)[C@@H]2C1 | 0 | 0 | 0 | - | 0
CC[n+]1c(/C=C/c2c[nH]c3ccccc23)ccc2cc(C)ccc21 | 129 | 0 | 0 | 0 | 0
C=CCn1c(SCC(=O)c2ccc(O)c(O)c2)nnc1-c1cccc(C)c1 | 0 | 0 | -27 | 0 | 0
O=C(C[C@H]1CC[C@@H](NC(=O)C2CCC2)[C@H](CO)O1)Nc1nccs1 | 0 | 0 | 0 | 0 | 0
S=C(NCCc1ccccn1)Nc1ccccc1 | 0 | 0 | 0 | 0 | 0
O=S1(=O)CCN(C(CO)c2ccccc2)CC1 (stereo unspecified) | 0 | 10 | 0 | 0 | 0
Cn1c(=O)cc2c3c(c(N4CCCCC4)ccc31)C(=O)c1ccccc1-2 | 103 | - | 0 | 0 | 0
O=C(NCC[C@@H]1CC[C@@H](NC(=O)C2CCC2)[C@H](CO)O1)c1cnccn1 | 0 | 0 | 0 | 0 | 0
C/C=C/c1ccc([C@H]2[C@@H](CO)N(C(=O)Nc3ccccc3F)[C@H]2C#N)cc1 | 89 | 0 | 0 | 0 | 0
COc1ccc(/C=C/C(=O)NCCCNC(=O)/C=C/c2ccc(OC)c(OC)c2)cc1OC | 0 | - | 0 | 0 | 0
COC(=O)c1c(C)[nH]c(C(=O)OCC(=O)c2ccc(C)s2)c1C | 0 | 0 | -20 | 0 | 0
O=C(Nc1nccs1)c1cc(-c2ccncc2)nc2ccccc12 | 0 | 0 | 0 | 0 | 0
COc1ccc(C(=O)OCn2nnc3ccccc3c2=O)cc1[N+](=O)[O-] | 0 | 0 | 0 | 0 | 0
COCC(=O)N(C)C[C@H]1[C@H](c2ccccc2)[C@@H](CO)N1C(=O)Cc1ccncc1 | 0 | 0 | 0 | 20 | 0
COc1ccc(N2CCN(C(=O)CSc3nnnn3-c3ccc4c(c3)OCCO4)CC2)cc1 | 0 | 0 | -21 | 0 | 0
O/N=C/c1cccc[n+]1CCCCCC[n+]1ccccc1/C=N/O | 0 | 0 | 0 | 0 | 0
C[C@H](CO)N1C[C@H](C)[C@@H](CN(C)CC2CC2)Oc2c(NC(=O)Nc3ccccc3)cccc2C1=O | 0 | 0 | 0 | 0 | 0
O=C(CN1CCOCC1)N1CCCCN2[C@H](CO)[C@@H](c3ccc(-c4ccccc4F)cc3)[C@@H]2C1 | 0 | 0 | 0 | 0 | 0
SMILES | S100A4 MyoIIA | F508del corr | rRNA inh HTS | SIRT5 inh | ERAP1 HTS inh
C[C@@H]1CCCCO[C@@H](CN(C)CC2CCCCC2)[C@H](C)CN([C@@H](C)CO)C(=O)c2cc(NC(=O)CCC(F)(F)F)ccc2O1 | - | 0 | 0 | - | -
Cn1c(SCc2ccc(C#N)cc2)nnc1-c1ccccc1 | 0 | - | 0 | 21 | 0
O=C(c1cccnc1)C1CCCN(Cc2nc(Cc3ccccc3F)no2)C1 (stereo unspecified) | 0 | 0 | 0 | 0 | 0
O=C(N/N=C/c1ccccc1O)c1cccc2ccccc12 | 0 | 0 | -35.5 | 0 | 0
O=C(CCl)Nc1cn(-c2ccccc2)nc1-c1ccccc1 | 0 | 0 | -27.0 | 0 | 0
CC1(C)CC(=O)C2=C(C1)NC1=C(C(=O)c3ccccc31)C2c1ccccc1 (stereo unspecified) | 0 | - | 0 | 0 | 0
CO[C@H](CN(C)CC1CCOCC1)[C@@H](C)CN(C(=O)Nc1ccc(F)cc1)[C@H](C)CO | 0 | 0 | 0 | 0 | 0
C[C@H]1ON(c2ccccc2)[C@@H](c2ccccc2)[C@@H]1C(=O)N1C(=O)OC[C@@H]1c1ccccc1 | 0 | 0 | - | 0 | 0
COc1cc2c(cc1OC)C(c1cccc(Br)c1)NC(=O)C2 (stereo unspecified) | 0 | 0 | 0 | 0 | 0
O=C(c1c[nH]c2ccccc12)C(Cl)c1ccccc1 (stereo unspecified) | 0 | 0 | -24 | 0 | 0
COc1ccc(S(=O)(=O)Nc2ccc3c(c2)CC(=O)N([C@H](C)CO)C[C@H](C)[C@H](CN(C)C(=O)Nc2c(C)noc2C)O3)cc1 | 0 | 0 | 0 | 0 | 0
Cc1nc(-c2ccccn2)nc(SCC(=O)c2ccccc2)c1Cl | 0 | 0 | -23 | 0 | 0
CCC(=O)N1C[C@@H]2[C@H](c3ccccc31)[C@@H](CO)N2Cc1cc(F)ccc1F | 0 | 0 | 0 | 0 | 0
CC(=O)c1ccc(NC(=O)Nc2ccc(S(=O)(=O)N3CCCC3)cc2)cc1 | 0 | 0 | -27.6 | 0 | 0
COc1ccccc1C(=O)C1CCCN(C(=O)CCC(=O)c2ccccc2)C1 (stereo unspecified) | 0 | 0 | -28 | 0 | 0
C/C(=N/NC(=O)CNC(=O)CCc1ccccc1)c1ccc(Cl)c(Cl)c1 | 0 | 0 | 0 | 16 | 0
CN(C)CCCC1Sc2ccccc2Sc2ccccc21 (stereo unspecified) | 0 | 0 | -46 | 0 | 0
Cc1cc(O)c(-c2cc(C(=O)NCCc3ccc(S(N)(=O)=O)cc3)[nH]n2)cc1C | 0 | 0 | -35 | 0 | 0
CCOc1ccc(-c2cc(C(=O)N3CCN(c4ccccn4)CC3)c3ccccc3n2)cc1 | 0 | 11.6 | 0 | 0 | 0
COc1ccc(S(=O)(=O)Nc2ccc3c(c2)C(=O)N([C@H](C)CO)C[C@@H](C)[C@@H](CN(C)Cc2ccc(C(F)(F)F)cc2)O3)cc1 | 0 | 9.2 | 0 | 0 | 0
CCOC(=O)/C(CCC[N+](C)(CC)CC)=N\O | 0 | - | - | 0 | 111
C[C@H](CO)N1C[C@H](C)[C@@H](CN(C)C(=O)c2ccc3c(c2)OCO3)Oc2ncc(C#CCN(C)C)cc2C1=O | 0 | 0 | 0 | 0 | 0
COc1ccc(C(=O)N(C)C2(C)CCS(=O)(=O)C2)cc1OC (stereo unspecified) | 184 | 0 | 0 | 0 | 0
C[C@H]1CN([C@@H](C)CO)C(=O)c2cc(/C=C/c3ccccc3)cnc2O[C@@H]1CN(C)C | 0 | 0 | 0 | 0 | 0
COc1ccc(S(=O)(=O)Nc2cccc3c2O[C@@H](CN(C)S(=O)(=O)c2ccc(F)cc2)[C@@H](C)CN([C@H](C)CO)C3=O)cc1 | 0 | 0 | 0 | 0 | 0
